Assay results: ChEMBL document CHEMBL1125082, “Synthesis and antimalarial activity of (+)-deoxoartemisinin” (J Med Chem, 1990)
≈ marks a conversion by molar mass, not a printed value.

What was measured:
Plasmodium falciparum [1] = assay: In vitro antimalarial activity against mefloquine-resistant Plasmodium falciparum D6 (Sierra Leone); format: functional, organism-based
Method in brief: (§1)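 Semiautomated microdilution over a 64-fold dilution range, with DMSO stock diluted in medium with 10% plasma. Parasites at 0.5% parasitemia and 1.5% hematocrit, 37°C under 5% O2/5% CO2/90% N2 for 24 h. Tritiated hypoxanthine added for a further 18–20 h and incorporation read by scintillation. IC50 from nonlinear regression of concentration–response curves.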

Plasmodium falciparum [2] = assay: In vitro antimalarial activity against chloroquine-resistant Plasmodium falciparum W2 (Indochina); format: functional, organism-based; method in brief: as §1
Plasmodium berghei [3] = assay: Antimalarial activity against Plasmodium berghei infected mice (Mus musculus) at 40 mg/kg dose; n=5; format: functional
Method in brief: (§2)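 Mice infected intraperitoneally on day 0 with 5.98×10^5 P. berghei-parasitized cells. A single subcutaneous dose in peanut oil was given on day 3, at 640, 320, 160, 80, 40 or 20 mg/kg. Blood films were taken on day 6, then every 7 days to day 60. Mice surviving 60 days counted as cured. Activity meant survival over twice that of infected untreated controls.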

Plasmodium berghei [4] = assay: Antimalarial activity against Plasmodium berghei infected mice (Mus musculus) at 320 mg/kg dose; active in 2 of 5; format: functional; method in brief: as §2
Plasmodium berghei [5] = assay: Antimalarial activity against Plasmodium berghei infected mice (Mus musculus) at 640 mg/kg dose; n=5; format: functional; method in brief: as §2
Plasmodium berghei [6] = assay: Antimalarial activity against Plasmodium berghei infected mice (Mus musculus) at 80 mg/kg dose;n=5; format: functional; method in brief: as §2
Plasmodium berghei [7] = assay: Antimalarial activity against Plasmodium berghei infected mice (Mus musculus) at 160 mg/kg dose; active in 2 of 5; format: functional; method in brief: as §2
Plasmodium berghei [8] = assay: Antimalarial activity against Plasmodium berghei infected mice (Mus musculus) at 20 mg/kg dose; n=5; format: functional; method in brief: as §2
Plasmodium berghei [9] = assay: Antimalarial activity against Plasmodium berghei infected mice (Mus musculus) at 160 mg/kg dose; n=5; format: functional; method in brief: as §2
Plasmodium berghei [10] = assay: Antimalarial activity against Plasmodium berghei infected mice (Mus musculus) at 320 mg/kg dose; n=5; format: functional; method in brief: as §2

Row | SMILES | IC50 (Plasmodium falciparum [1]) [ng/mL] | IC50 (Plasmodium falciparum [2]) [ng/mL] | No. of mice cured (Plasmodium berghei [3]) | No. of mice cured (Plasmodium berghei [4]) | No. of mice cured (Plasmodium berghei [5]) | No. of mice cured (Plasmodium berghei [6]) | No. of mice cured (Plasmodium berghei [7]) | No. of mice cured (Plasmodium berghei [8]) | No. of mice cured (Plasmodium berghei [9]) | No. of mice cured (Plasmodium berghei [10])
1 | C[C@@H]1CC[C@H]2[C@@H](C)CO[C@@H]3OC4(C)CC[C@@H]1[C@]32O4 (single isomer, unassigned) | 250 (≈ 991 nM) | 250 (≈ 991 nM) | – | – | – | – | – | – | – | –
2 | C[C@@H]1CC[C@H]2[C@@H](C)C(O)O[C@@H]3OC4(C)CC[C@@H]1[C@]32OO4 (single isomer, unassigned) | 0.11 (≈ 0.387 nM) | 0.04 (≈ 0.141 nM) | – | – | – | – | – | – | – | –
3 | C[C@@H]1CC[C@H]2[C@@H](C)CO[C@@H]3OC4(C)CC[C@@H]1[C@]32OO4 (single isomer, unassigned) [DEOXOARTEMISININ] | 0.58 (≈ 2.16 nM) | 0.15 (≈ 0.559 nM) | 0 | 2 | 5 | 0 | 0 | 0 | – | –
4 | C[C@@H]1CC[C@H]2[C@@H](C)C(=O)O[C@@H]3O[C@@]4(C)CC[C@@H]1[C@]32OO4 [ARTEMISININ] | 2.33 (≈ 8.25 nM) | 1.21 (≈ 4.29 nM) | 0 | – | 5 | 0 | – | 0 | 0 | 0
5 | CCO[C@H]1O[C@@H]2O[C@@]3(C)CC[C@H]4[C@H](C)CC[C@@H]([C@H]1C)[C@@]24OO3 [ARTEMOTIL] | 0.87 (≈ 2.78 nM) | 0.16 (≈ 0.512 nM) | – | – | – | – | – | – | – | –
